pIC50: −log10 of the molar value. ≈ marks a conversion by molar mass, not a printed value. Calls of active or inactive are those of the source. No cut-off for these calls is given here.
Experiments:
[1] = system: Candida albicans; test: Antifungal activity against Candida albicans ATCC 24443 assessed as reduction in fungal growth incubated for 24 hrs by broth microdilution method based spectrophotometric analysis; assay type: functional
[2] = system: Candida albicans; test: Antifungal activity against Candida albicans ATCC 24443 assessed as reduction in fungal growth incubated for 48 hrs by broth microdilution method based spectrophotometric analysis; assay type: functional
[3] = system: Pichia kudriavzevii; test: Antifungal activity against Candida krusei ATCC 6258 assessed as reduction in fungal growth incubated for 24 hrs by broth microdilution method based spectrophotometric analysis; assay type: functional
[4] = system: Pichia kudriavzevii; test: Antifungal activity against Candida krusei ATCC 6258 assessed as reduction in fungal growth incubated for 48 hrs by broth microdilution method based spectrophotometric analysis; assay type: functional
[5] = system: Candida parapsilosis; test: Antifungal activity against Candida parapsilosis ATCC 22019 assessed as reduction in fungal growth incubated for 24 hrs by broth microdilution method based spectrophotometric analysis; assay type: functional; conditions: Lodderomyces parapsilosis
[6] = system: Candida parapsilosis; test: Antifungal activity against Candida parapsilosis ATCC 22019 assessed as reduction in fungal growth incubated for 48 hrs by broth microdilution method based spectrophotometric analysis; assay type: functional; conditions: Lodderomyces parapsilosis
[7] = system: Lichtheimia corymbifera; test: Antifungal activity against Lichtheimia corymbifera CCM 8077 assessed as reduction in fungal growth incubated for 24 hrs by broth microdilution method based spectrophotometric analysis; assay type: functional
[8] = system: Lichtheimia corymbifera; test: Antifungal activity against Lichtheimia corymbifera CCM 8077 assessed as reduction in fungal growth incubated for 48 hrs by broth microdilution method based spectrophotometric analysis; assay type: functional
[9] = system: Trichophyton interdigitale; test: Antifungal activity against Trichophyton interdigitale ATCC 9533 assessed as reduction in fungal growth incubated for 72 hrs by broth microdilution method based spectrophotometric analysis; assay type: functional
[10] = system: Trichophyton interdigitale; test: Antifungal activity against Trichophyton interdigitale ATCC 9533 assessed as reduction in fungal growth incubated for 120 hrs by broth microdilution method based spectrophotometric analysis; assay type: functional
[11] = system: Staphylococcus aureus; test: Antibacterial activity against Staphylococcus aureus ATCC 29213 assessed as reduction in bacterial growth incubated for 24 hrs by broth microdilution method; assay type: functional
How it was run: (§1)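 Cation-adjusted Mueller-Hinton broth microdilution per EUCAST, modified; compounds from DMSO stocks, final DMSO ≤1% v/v; scale starting from 0.49 µM. Static incubation at 35 ± 2 °C, dark, humidified, read at 24 and 48 h. MIC = lowest concentration with no visible growth by eye; duplicates, parallel readings within one dilution step; growth and medium/DMSO controls included.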

[12] = system: Staphylococcus aureus; test: Antibacterial activity against Staphylococcus aureus ATCC 29213 assessed as reduction in bacterial growth incubated for 48 hrs by broth microdilution method; assay type: functional; how it was run: as §1
[13] = system: Staphylococcus aureus; test: Antibacterial activity against methicillin-resistant Staphylococcus aureus ATCC 43300 assessed as reduction in bacterial growth incubated for 24 hrs by broth microdilution method; assay type: functional
How it was run: (§2)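 EUCAST-based broth microdilution in cation-adjusted Mueller-Hinton broth. DMSO stocks, final DMSO ≤1% v/v, concentration scale starting from 0.49 µM. Static incubation at 35 ± 2 °C, dark and humidified. Run in duplicate, accepted only if parallel MICs differ by at most one dilution step. MIC is the lowest concentration with no visible growth by naked eye.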

[14] = system: Staphylococcus aureus; test: Antibacterial activity against methicillin-resistant Staphylococcus aureus ATCC 43300 assessed as reduction in bacterial growth incubated for 48 hrs by broth microdilution method; assay type: functional; how it was run: as §2
[15] = system: Staphylococcus epidermidis; test: Antibacterial activity against Staphylococcus epidermidis ATCC 12228 assessed as reduction in bacterial growth incubated for 24 hrs by broth microdilution method; assay type: functional; how it was run: as §1
[16] = system: Staphylococcus epidermidis; test: Antibacterial activity against Staphylococcus epidermidis ATCC 12228 assessed as reduction in bacterial growth incubated for 48 hrs by broth microdilution method; assay type: functional; how it was run: as §1
[17] = system: Enterococcus faecalis; test: Antibacterial activity against Enterococcus faecalis ATCC 29212 assessed as reduction in bacterial growth incubated for 24 hrs by broth microdilution method; assay type: functional; how it was run: as §1
[18] = system: Enterococcus faecalis; test: Antibacterial activity against Enterococcus faecalis ATCC 29212 assessed as reduction in bacterial growth incubated for 48 hrs by broth microdilution method; assay type: functional; how it was run: as §1
[19] = system: Escherichia coli; test: Antibacterial activity against Escherichia coli ATCC 25922 assessed as reduction in bacterial growth incubated for 24 hrs by broth microdilution method; assay type: functional; how it was run: as §1
[20] = system: Escherichia coli; test: Antibacterial activity against Escherichia coli ATCC 25922 assessed as reduction in bacterial growth incubated for 48 hrs by broth microdilution method; assay type: functional; how it was run: as §1
[21] = system: HepG2; test: Cytotoxicity against human HepG2 cells assessed as reduction in cell viability incubated for 24 hrs by cell-titer 96 aqueous one solution cell proliferation assay; assay type: functional, cell-based; conditions: HepG2, 24 h
[22] = system: HK-2; test: Cytotoxicity against human HK-2 cells assessed as reduction in cell viability incubated for 24 hrs by cell-titer 96 aqueous one solution cell proliferation assay; assay type: cell-based; conditions: HK-2, 24 h
[23] = system: HepG2; test: Antiproliferative activity against human HepG2 cells assessed as increase in caspase 3/7 level at 100 uM incubated for 24 hrs by Caspase-glo reagent based microplate reader analysis relative to control; assay type: functional
How it was run: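 HepG2 cells seeded at 15 000/well, compounds diluted in complete MEM, 24 h at 37 °C, 5% CO2; untreated vehicle controls. Caspase-Glo 3/7 reagent added, shaken 350 rpm at room temperature 60 min in dark, luminescence read. Expressed as fold of untreated control; triplicate wells, mean ± SD with n = 6.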

[24] = system: Pseudomonas aeruginosa; test: Antibacterial activity against Pseudomonas aeruginosa ATCC 27853 assessed as reduction in bacterial growth measured for 24 to 48 hrs by broth microdilution method; assay type: functional, organism-based; conditions: time 24-48 hrs; how it was run: as §1
[25] = system: Klebsiella pneumoniae; test: Antibacterial activity against Klebsiella pneumoniae ATCC 10031 assessed as reduction in bacterial growth measured for 24 to 48 hrs by broth microdilution method; assay type: functional, organism-based; conditions: time 24-48 hrs; how it was run: as §1
[26] = system: Serratia marcescens; test: Antibacterial activity against clinical isolate Serratia marcescens assessed as reduction in bacterial growth measured for 24 to 48 hrs by broth microdilution method; assay type: functional, organism-based; conditions: time 24-48 hrs; how it was run: as §1
[27] = system: Staphylococcus aureus; test: Antibacterial activity against methicillin-susceptible Staphylococcus aureus CCM 4223 assessed as reduction in bacterial growth measured for 24 to 48 hrs by broth microdilution method; assay type: functional, organism-based; conditions: time 24-48 hrs; how it was run: as §1
[28] = system: Candida albicans; test: Antifungal activity against Candida albicans ATCC 24443 assessed as reduction in fungal growth incubated for 24 hrs by broth microdilution method; assay type: functional
How it was run: (§3)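 Broth microdilution per EUCAST (yeasts and moulds), modified: twofold dilutions from DMSO (final ≤1% v/v) in RPMI-1640 with L-glutamine, 2% glucose, MOPS-buffered pH 7.0; scale from 0.49 µM. Static, dark, humidified, 35 ± 2 °C for 24 and 48 h (Trichophyton interdigitale 72 and 120 h). MIC = complete visible inhibition by eye; duplicates within one dilution step.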

[29] = system: Candida albicans; test: Antifungal activity against Candida albicans ATCC 24443 assessed as reduction in fungal growth incubated for 48 hrs by broth microdilution method; assay type: functional; how it was run: as §3
[30] = system: Pichia kudriavzevii; test: Antifungal activity against Candida krusei ATCC 6258 assessed as reduction in fungal growth incubated for 24 hrs by broth microdilution method; assay type: functional; how it was run: as §3
[31] = system: Pichia kudriavzevii; test: Antifungal activity against Candida krusei ATCC 6258 assessed as reduction in fungal growth incubated for 48 hrs by broth microdilution method; assay type: functional; how it was run: as §3
[32] = system: Candida parapsilosis; test: Antifungal activity against Candida parapsilosis ATCC 22019 assessed as reduction in fungal growth incubated for 24 hrs by broth microdilution method; assay type: functional; conditions: Lodderomyces parapsilosis; how it was run: as §3
[33] = system: Candida parapsilosis; test: Antifungal activity against Candida parapsilosis ATCC 22019 assessed as reduction in fungal growth incubated for 48 hrs by broth microdilution method; assay type: functional; conditions: Lodderomyces parapsilosis; how it was run: as §3
[34] = system: Lichtheimia corymbifera; test: Antifungal activity against Lichtheimia corymbifera CCM 8077 assessed as reduction in fungal growth incubated for 24 hrs by broth microdilution method; assay type: functional; how it was run: as §3
[35] = system: Lichtheimia corymbifera; test: Antifungal activity against Lichtheimia corymbifera CCM 8077 assessed as reduction in fungal growth incubated for 48 hrs by broth microdilution method; assay type: functional; how it was run: as §3
[36] = system: Trichophyton interdigitale; test: Antifungal activity against Trichophyton interdigitale ATCC 9533 assessed as reduction in fungal growth incubated for 72 hrs by broth microdilution method; assay type: functional; how it was run: as §3
[37] = system: Trichophyton interdigitale; test: Antifungal activity against Trichophyton interdigitale ATCC 9533 assessed as reduction in fungal growth incubated for 120 hrs by broth microdilution method; assay type: functional; how it was run: as §3
[38] = Therapeutic index, ratio of IC50 for cytotoxicity against human HepG2 cells to MIC for antifungal activity against Candida albicans ATCC 24443

| SMILES | MIC [11] [µM] | MIC [12] [µM] | MIC [13] [µM] | MIC [14] [µM] | MIC [15] [µM] | MIC [16] [µM] | MIC [17] [µM] | MIC [18] [µM] | MIC [19] [µM] | MIC [20] [µM] | pIC50 [21] | pIC50 [22] | other results |
| --- | --- | --- | --- | --- | --- | --- | --- | --- | --- | --- | --- | --- | --- |
| OC(Cn1cncn1)(Cn1cncn1)c1ccc(F)cc1F [FLUCONAZOLE] |  |  |  |  |  |  |  |  |  |  |  |  | MIC [1]: 6.5 µM (≈ 1.99 µg/mL); MIC [2]: 6.5 µM (≈ 1.99 µg/mL); MIC [3]: > 104 µM; MIC [4]: > 104 µM; MIC [5]: 3.3 µM (≈ 1.01 µg/mL); MIC [6]: 3.3 µM (≈ 1.01 µg/mL); MIC [7]: > 104 µM; MIC [8]: > 104 µM; MIC [9]: 52.2 µM (≈ 16 µg/mL); MIC [10]: 52.2 µM (≈ 16 µg/mL) |
| O=C(N/N=C/c1cc(I)cc(I)c1O)c1ccc(C(F)(F)F)cc1 | 31.2 (≈ 17.5 µg/mL) | 31.2 (≈ 17.5 µg/mL) | 31.2 (≈ 17.5 µg/mL) | 31.2 (≈ 17.5 µg/mL) | 31.2 (≈ 17.5 µg/mL) | 31.2 (≈ 17.5 µg/mL) | 31.2 (≈ 17.5 µg/mL) | 31.2 (≈ 17.5 µg/mL) | > 250 | > 250 | 4.93 | 4.30 | fold change (FC) [23]: 1.37 |
| O=C(N/N=C/c1cc(I)cc(I)c1O)c1ccc(O)cc1 | 31.2 (≈ 15.9 µg/mL) | 62.5 (≈ 31.8 µg/mL) | 62.5 (≈ 31.8 µg/mL) | 62.5 (≈ 31.8 µg/mL) | 62.5 (≈ 31.8 µg/mL) | 125 (≈ 63.5 µg/mL) | 250 (≈ 127 µg/mL) | 250 (≈ 127 µg/mL) | 250 (≈ 127 µg/mL) | 250 (≈ 127 µg/mL) | 4.72 |  | Activity [24]: inactive; Activity [25]: inactive; Activity [26]: inactive; Activity [27]: Active |
| O=C(N/N=C/c1cc(I)cc(I)c1O)c1ccc([N+](=O)[O-])cc1 | 31.2 (≈ 16.8 µg/mL) | 62.5 (≈ 33.6 µg/mL) | 31.2 (≈ 16.8 µg/mL) | 62.5 (≈ 33.6 µg/mL) | 31.2 (≈ 16.8 µg/mL) | 62.5 (≈ 33.6 µg/mL) | 62.5 (≈ 33.6 µg/mL) | 125 (≈ 67.1 µg/mL) | > 125 | > 125 | 4.61 | 4.57 | MIC [28]: 1.95 µM (≈ 1.05 µg/mL); MIC [29]: 7.81 µM (≈ 4.19 µg/mL); MIC [30]: 62.5 µM (≈ 33.6 µg/mL); MIC [31]: > 125 µM; MIC [32]: > 125 µM; MIC [33]: > 125 µM; MIC [34]: 31.2 µM (≈ 16.8 µg/mL); MIC [35]: 62.5 µM (≈ 33.6 µg/mL); MIC [36]: 3.9 µM (≈ 2.09 µg/mL); MIC [37]: 15.6 µM (≈ 8.39 µg/mL); Ratio [38]: 13.1 |

Source: ChEMBL document CHEMBL4811275, “Iodinated 1,2-diacylhydrazines, benzohydrazide-hydrazones and their analogues as dual antimicrobial and cytotoxic agents” (Bioorg Med Chem, 2021)
